From PubChem BioAssay
Hits are enriched below; roughly 4.1% of the tested compounds scored in any of these assays.
MrgX1 antagonist: antagonists of human MrgX1 receptor; MRGX1-HEK293 calcium flux, Fluo-4, BAM8-22 antagonism; active compounds read low; B-score at 10 µM; 310,000 tested, 1.3% active;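 active means calcium-response B-score plate-corrected more than 3 library SD below zero, starting fluorescence within 5 deviations, no agonist response on first addition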;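 further: peak minus trough fluorescence over baseline after final BAM8-22 challenge near maximal dose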
RGS4 inh: inhibitors of human RGS4; HEK293 M3R/RGS4 inducible, Fluo-4 calcium flux; active compounds read high; triggered by carbachol at its EC20; P49798; 310,000 tested, 0.45% active; AID 463165; B-score at 10 µM;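 active means B-score, a plate-corrected calcium signal, over three deviations above library mean, with baseline fluorescence within five deviations of library mean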;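 further: RGS4 expression induced by doxycycline in cells with stable M3 receptor; B-score is computed from the integrated fluorescence ratio over baseline after carbachol; higher B-score means a larger calcium signal and so more RGS4 inhibition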
Target sequence (P49798 whole entry, looked up): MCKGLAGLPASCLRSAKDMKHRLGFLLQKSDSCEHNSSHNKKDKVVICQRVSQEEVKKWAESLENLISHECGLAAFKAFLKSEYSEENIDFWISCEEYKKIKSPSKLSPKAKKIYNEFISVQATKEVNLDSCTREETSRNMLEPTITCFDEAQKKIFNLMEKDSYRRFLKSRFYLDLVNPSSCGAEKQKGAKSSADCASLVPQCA
RGS4 pot: RGS4 potentiation or activation. HEK293 M3R/inducible RGS4, carbachol calcium flux Fluo4; active compounds read low. B-score at 10 µM. 310,000 tested, 0.92% active;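 active means B-score of the integrated calcium signal more than 4 SD below the library mean, with starting fluorescence not abnormally high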;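 further: negative B-score means reduced calcium response which marks RGS4 activation or potentiation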
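Detection: kinetic calcium fluorescence imaging with Fluo4-AM dye, 2 µM / Material: HEK293 cells with stable M3R and inducible RGS4 / Schedule: recording 10 s baseline at 1 Hz, 100 s post-agonist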
Kir21 inh: blocks the mouse Kir2.1 inward-rectifier potassium channel. P35561. HEK293-Kir2.1, FluxOR thallium flux fluorescence; active compounds read low. B-score at 10 µM. 310,000 tested, 0.85% active. AID 1672;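 active means fluorescence ratio B-score at or below minus 3 SD of library scores, with starting-brightness B-score within 2 SD, cut at about -4.2 in these data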;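 further: channel flux triggered by added potassium and thallium sulfate stimulus; B-score of peak minus minimum fluorescence over baseline after thallium stimulus; more negative B-score means stronger Kir2.1 block with less thallium influx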
Target sequence (P35561 whole entry, looked up): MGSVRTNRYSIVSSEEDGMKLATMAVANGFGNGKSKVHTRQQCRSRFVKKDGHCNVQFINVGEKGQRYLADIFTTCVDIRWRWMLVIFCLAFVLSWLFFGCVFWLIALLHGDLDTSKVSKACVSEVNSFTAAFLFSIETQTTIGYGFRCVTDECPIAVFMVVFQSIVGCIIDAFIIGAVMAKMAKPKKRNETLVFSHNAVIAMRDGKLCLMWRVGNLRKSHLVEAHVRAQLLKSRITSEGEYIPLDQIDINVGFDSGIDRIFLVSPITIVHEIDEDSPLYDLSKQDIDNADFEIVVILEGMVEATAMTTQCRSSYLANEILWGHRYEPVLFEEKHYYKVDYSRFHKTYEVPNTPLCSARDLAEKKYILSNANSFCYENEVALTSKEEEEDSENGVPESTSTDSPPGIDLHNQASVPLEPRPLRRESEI
MrgX1 ag: activates human MrgX1 receptor signaling. Q96LB2. MrgX1-HEK293 cells, Fluo-4 calcium fluorescence, agonist mode; active compounds read high. B-score at 10 µM. 310,000 tested, 0.44% active;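 active means calcium response B-score plate-corrected fluorescence ratio at least 3 library SD, with starting fluorescence B-score inside 5 SD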
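Test system: HEK293 cells stably expressing human MrgX1 receptor; amount: 15,000 cells per well; doses: compound delivered in addition one of three; times: overnight plating before 1 h dye loading; detection: Fluo-4 NW calcium-flux fluorescence, kinetic read; read-out basis: B-scored fluorescence response ratio; controls: positive and negative controls per plate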
MrgX1 PAM: human MrgX1 positive allosteric modulation, primary screen; MrgX1-HEK293, Fluo-4 calcium flux, FDSS; active compounds read high; B-score at 10 µM; 310,000 tested, 0.63% active;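 active means plate-corrected calcium response at least 3 library SD above typical, normal starting fluorescence, not activating the receptor alone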;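 further: compound read alongside a low EC10 to EC30 dose of BAM8-22 agonist; peak minus trough fluorescence over baseline measured at the second addition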
RGS4 block valid: RGS4 inhibitor validation; shares compounds with RGS4 inh; HEK293 M3R/RGS4, carbachol calcium Fluo-4 fluorescence; carbachol added at its EC20; 0 = buffer wells, 100 = carbachol control; calcium response, % at 10 µM; 1,700 tested, 65% active; AID 492999;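 active means duplicate-averaged calcium response above the buffer-only control mean plus 5 SD of those controls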;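 further: integrated fluorescence ratio F max minus min over baseline F0; higher response in RGS4-induced cells means RGS4 inhibition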
RGS4 uninduced: non-induced cell nonspecific activity of RGS4 inhibitors; AID 493000; HEK293 M3R non-induced, carbachol calcium Fluo-4; submaximal (EC20) carbachol stimulus; buffer wells 0%, carbachol control wells 100%; activity (percent), % at 10 µM; shares compounds with RGS4 inh; 1,900 tested, 20% active; call rule not given here;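 further: RGS4 induction absent so cells express M3R without RGS4; higher means more calcium signal and flags a non-specific hit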
M3R basal Ca ctr: second counter-screen for RGS4 inhibitors: non-induced cells without carbachol | HEK293 M3R/RGS4 non-induced, Fluo-4 calcium, no carbachol; normalised: buffer wells 0%, carbachol wells 100% | shares compounds with RGS4 inh | calcium response (agonist-mode artifact), % at 10 µM | 1,900 tested, 22% active;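 active means duplicate-averaged calcium rise in uninduced cells above buffer wells' mean plus 5 SD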
* marks the source's active call; other numbers are inactive results; i = inactive; / = no result given.

SMILES | MrgX1 antagonist | RGS4 inh | RGS4 pot | Kir21 inh | MrgX1 ag | MrgX1 PAM | RGS4 block valid | RGS4 uninduced | M3R basal Ca ctr
COC(=O)c1ccc(N2NC(=O)/C(=C/c3cc(OC)c(O)c(OC)c3)C2=O)cc1 | i | i | i | -0.85 | i | i | i | i | 29.5%*
O=C1[C@H]2[C@@H](c3ccc(Cl)cc3)N3C(=O)N(c4cccc(F)c4)C(=O)[C@@]3(Cc3ccc(Cl)cc3)[C@H]2C(=O)N1C1CCCCC1 | i | i | i | -0.67 | i | i | / | / | /
COc1ccc(OC)c(C(=O)NC(CC(N)=O)c2ccc(NCCOc3ccccc3)c([N+](=O)[O-])c2)c1 (stereo unspecified) | i | i | i | 0.94 | i | i | / | / | /
Oc1nc(Nc2ccc(Cl)cc2Cl)sc1/C=C1\C=Nc2ccccc21 | i | 5.73* | i | -0.83 | i | i | 10.5%* | i | 20.0%*
Cc1cc(Nc2nnnn2-c2ccccc2)n(-c2ccc(Cl)cc2)n1 | i | i | i | 1.7 | i | i | / | / | /
C=CCN1C=C2C(=O)C(C)(OC(=O)c3ccc(OC)cc3)C(=O)C(c3ccco3)=C2C=C1CCCC (stereo unspecified) | i | i | i | -1.33 | i | i | i | i | i
O=C(NCc1ccco1)c1cc2nc(C3CC3)cc(C(F)(F)F)n2n1 | i | i | i | -2.67 | i | i | / | / | /
COc1ccc(-c2csc3ncnc(N4CCN(S(=O)(=O)c5cccc(C(F)(F)F)c5)CC4)c23)cc1 | i | i | i | 1.6 | i | i | / | / | /
CC1CCC2(CC1)NC(=O)N(Cc1nc(-c3ccccc3)no1)C2=O (stereo unspecified) | i | i | i | 0.33 | i | i | / | / | /
Cc1cccc(OCC(=O)N/N=C\c2cn(C)c3ccccc23)c1 | i | 7.28* | i | -0.18 | i | i | i | i | i
Cc1ccc(Cn2nnc3c(=O)[nH]c(C4CCN(C(=O)Cc5cccs5)CC4)nc32)cc1 | i | i | i | -0.09 | i | i | / | i | i
CC(=O)c1c(C)[nH]c(C(=O)OCC(=O)Nc2ncc(Cl)c(C)c2Cl)c1C | i | i | i | -0.78 | i | i | / | / | /
COc1ccccc1-c1noc(CCC(=O)Nc2cccc(C)c2)n1 | i | i | i | 0.29 | i | i | / | / | /
Cc1[nH]nc2c1C(c1ccc(-c3ccccc3C#N)o1)C(C#N)=C(N)O2 (stereo unspecified) | i | 9.82* | i | -0.15 | i | i | 23.5%* | i | 8.5%*
COc1cccc(Cn2c(=O)c3[nH]cnc3n(-c3ccccc3C)c2=O)c1 | i | i | i | -0.01 | i | i | / | i | i
COc1ccc(-c2cc(C(F)(F)F)n3nc(C(=O)NCc4ccco4)cc3n2)cc1OC | i | 8.23* | i | -0.02 | i | i | 10.0%* | i | 10.0%*
Cc1ccc(NC(=O)OCc2cc(-c3ccccc3)on2)cc1 | i | i | i | 1.51 | i | i | i | i | i
CCn1c(CC(=O)Nc2ccccc2)nnc1SCC(=O)Nc1ccccc1C(=O)OC | i | i | i | 0.03 | i | i | / | / | /
COc1ccc(CC(NC(C)=O)C(=O)NC2CCN(S(=O)(=O)c3ccccc3)CC2)c(OC)c1 (stereo unspecified) | i | i | i | -0.52 | i | i | / | i | i
Cc1ccc(CN2CN(S(=O)(=O)c3cccs3)c3nc4ccccc4nc32)cc1 | i | i | i | 0.7 | i | i | / | / | /
COc1ccc2cc(Br)ccc2c1CC(=O)NC(C)C | i | i | i | 2.47 | i | i | / | / | /
CC(=O)Nc1cccc(C(=O)/C=C/c2ccc(N(C)C)cc2)c1 | i | i | i | -0.78 | 63.4* | i | i | i | 156.0%*
CCOc1cccc(-c2c(C(=O)N/N=C/c3cccnc3)nnn2-c2nonc2N)c1 | i | i | i | 1.97 | i | i | i | i | i
CC1=CN2C(=NC(=O)CC2(C)C(=O)N(CC(=O)NC2CCCC2)Cc2ccccc2)C=C1 (stereo unspecified) | i | i | i | 1.95 | i | i | / | / | /
CC1(C)CC2(CCO1)OC(=O)CC2C(=O)Nc1ccc(Cl)cc1[N+](=O)[O-] (stereo unspecified) | i | i | i | -0.45 | i | i | / | / | /
SMILES | MrgX1 antagonist | RGS4 inh | RGS4 pot | Kir21 inh | MrgX1 ag | MrgX1 PAM | RGS4 block valid | RGS4 uninduced | M3R basal Ca ctr
O=C(Cn1ccc(C(F)(F)F)n1)N=Nc1c(O)[nH]c2ccc(Br)cc12 | i | 4.74* | i | 0.29 | i | i | 32.5%* | i | i
NC(=O)C1CCN(C(=O)c2ccc3ccccc3c2)CC1 | i | i | i | 2.38 | i | i | / | / | /
N#CC(C#N)=Cc1cccn1-c1ccc(C(=O)O)cc1 | i | i | i | -0.07 | i | i | / | / | /
NC(=O)C1=NOC(CNc2ncc(C(F)(F)F)cc2Cl)C1 (stereo unspecified) | i | i | i | 2.97 | i | i | i | i | i
Cc1ccc(-c2ccc(C(=O)NCc3ccccc3)o2)c2ccccc12 | i | 6.99* | i | 0.21 | i | i | i | i | i
O=C(N/N=C/c1cc(Cl)cc([N+](=O)[O-])c1O)NC12CC3CC(CC(C3)C1)C2 | i | 9.14* | i | 0.48 | i | i | 11.5%* | i | i
O=C(C1=C(O)C(=O)N(Cc2ccco2)C1c1cccc(Cl)c1)c1ccco1 (stereo unspecified) | i | i | i | 0.59 | i | i | i | i | i
Oc1ccc(Nc2nc(-c3ccc(O)cc3)cs2)cc1 | i | i | i | -1.43 | i | i | i | i | i
CCOc1cc(/C=C\c2[nH]c(=O)[nH]c(=O)c2[N+](=O)[O-])ccc1OC(C)CC (stereo unspecified) | i | i | i | -0.1 | i | i | / | i | 50.5%*
CC1(C)CC(=O)C(C(C#Cc2ccccc2)C2=C(O)CC(C)(C)CC2=O)=C(O)C1 | i | 8* | i | -3.52 | i | i | 44.5%* | i | 22.0%*
